Reference: ChEMBL document CHEMBL1134579, “Design and biological activity of (S)-4-(5-([1-(3-chlorobenzyl)-2-oxopyrrolidin-3-ylamino]methyl)imidazol-1-ylmethyl)benzonitrile, a 3-aminopyrrolidinone farnesyltransferase inhibitor with excellent cell potency” (J Med Chem, 2001)

How the values were obtained:
[1] = target: Geranylgeranyl transferase type-1 subunit beta (Homo sapiens, UniProt P53609); assay: Inhibitory concentration of geranylgeranyl-protein transferase type I
[2] = target: Protein farnesyltransferase (Homo sapiens, UniProt P49354+P49356); assay: In vitro inhibition of farnesyl transferase using purified recombinant human enzyme; type: protein-complex assay
Summary of the method: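 Purified recombinant human FTase with [1-³H]FPP and a recombinant protein substrate carrying the K-Ras C-terminus (CVIM). Labeled farnesyl incorporation measured by acid precipitation of total protein and scintillation counting. Final methanol or DMSO 0.5 vol %. Mostly run at least twice; SD given for n≥3.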

[3] = target: Protein farnesyltransferase (Rattus norvegicus); assay: Concentration required to displace 50% of a potent radiolabeled FTI from farnesyl transferase in cultured H-ras-transformed Rat1 cells
[4] = target: Voltage-gated inwardly rectifying potassium channel KCNH2 (Homo sapiens, UniProt Q12809)
Chain of Voltage-gated inwardly rectifying potassium channel KCNH2 (Q12809 whole entry): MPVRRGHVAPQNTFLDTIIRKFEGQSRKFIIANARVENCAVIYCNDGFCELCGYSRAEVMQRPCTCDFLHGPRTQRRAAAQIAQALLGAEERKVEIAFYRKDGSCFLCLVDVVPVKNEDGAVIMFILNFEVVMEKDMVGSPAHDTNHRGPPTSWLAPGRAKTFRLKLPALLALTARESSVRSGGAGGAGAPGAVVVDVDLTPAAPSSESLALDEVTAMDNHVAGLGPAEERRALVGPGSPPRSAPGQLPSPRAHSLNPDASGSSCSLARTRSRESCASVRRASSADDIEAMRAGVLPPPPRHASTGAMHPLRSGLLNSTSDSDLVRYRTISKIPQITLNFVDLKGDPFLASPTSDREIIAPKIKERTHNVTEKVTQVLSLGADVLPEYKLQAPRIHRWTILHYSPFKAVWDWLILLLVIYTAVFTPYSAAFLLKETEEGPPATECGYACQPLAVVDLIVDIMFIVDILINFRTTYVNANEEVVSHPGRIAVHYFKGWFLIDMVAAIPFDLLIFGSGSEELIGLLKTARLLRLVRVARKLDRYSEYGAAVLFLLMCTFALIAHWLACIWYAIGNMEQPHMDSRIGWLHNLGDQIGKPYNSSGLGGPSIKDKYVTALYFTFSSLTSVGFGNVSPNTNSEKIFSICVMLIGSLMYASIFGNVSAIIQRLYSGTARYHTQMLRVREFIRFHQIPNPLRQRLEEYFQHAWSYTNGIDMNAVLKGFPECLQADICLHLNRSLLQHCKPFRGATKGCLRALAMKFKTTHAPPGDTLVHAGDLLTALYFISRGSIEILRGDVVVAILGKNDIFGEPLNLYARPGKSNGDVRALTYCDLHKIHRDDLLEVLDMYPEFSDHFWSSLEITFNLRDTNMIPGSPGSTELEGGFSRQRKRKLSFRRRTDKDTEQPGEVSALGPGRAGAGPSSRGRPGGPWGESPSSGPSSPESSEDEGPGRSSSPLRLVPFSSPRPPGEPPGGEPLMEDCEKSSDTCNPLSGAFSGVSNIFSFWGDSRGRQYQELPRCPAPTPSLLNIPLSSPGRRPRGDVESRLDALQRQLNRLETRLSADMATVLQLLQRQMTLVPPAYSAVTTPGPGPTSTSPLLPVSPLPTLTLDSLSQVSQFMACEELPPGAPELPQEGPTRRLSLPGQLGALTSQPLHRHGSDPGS

Chain of Geranylgeranyl transferase type-1 subunit beta (P53609 whole entry): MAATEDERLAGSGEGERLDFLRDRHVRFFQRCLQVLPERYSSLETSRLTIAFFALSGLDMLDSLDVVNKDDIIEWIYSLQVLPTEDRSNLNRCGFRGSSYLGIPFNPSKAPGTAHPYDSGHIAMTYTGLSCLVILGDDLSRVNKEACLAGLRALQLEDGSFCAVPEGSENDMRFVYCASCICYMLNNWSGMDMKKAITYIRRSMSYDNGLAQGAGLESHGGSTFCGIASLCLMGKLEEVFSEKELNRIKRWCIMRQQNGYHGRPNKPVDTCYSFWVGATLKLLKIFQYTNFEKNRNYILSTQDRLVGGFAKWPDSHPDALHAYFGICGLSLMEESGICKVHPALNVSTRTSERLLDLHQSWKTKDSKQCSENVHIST

| IC50 [1] | IC50 [2] | IC50 [3] | SMILES | IC50 [4] |
| --- | --- | --- | --- | --- |
| > 20 µM |  |  | N#Cc1ccc(Cn2cncc2CN[C@H]2CCN(c3cccc4ncccc34)C2=O)cc1 |  |
| 31 µM | 250 nM |  | N#Cc1ccc(Cn2cncc2CN[C@@H]2CCN(CCc3ccccc3)C2=O)cc1 |  |
| 2.7 µM | 1.3 nM | 1.1 nM | CC(C)(C)OC(=O)NCCCN(Cc1cncn1Cc1ccc(C#N)cc1)[C@H]1CCN(Cc2cccc(Cl)c2)C1=O | 0.11 µM |
| 12 µM |  |  | N#Cc1ccc(Cn2cncc2CN(CCN2CCOCC2)[C@H]2CCN(Cc3cccc(Cl)c3)C2=O)cc1 |  |
| > 50 µM | 150 nM |  | COc1ncccc1C(=O)N1CC[C@H](NCc2cncn2Cc2ccc(C#N)cc2)C1 |  |
| 19 µM | 89 nM | 70 nM | N#Cc1ccc(Cn2cncc2CN[C@H]2CCN(C(=O)c3ccc(Cl)cc3)C2)cc1 |  |
| > 50 µM | 6800 nM |  | N#Cc1ccc(Cn2cncc2CN[C@H]2CCN(C(=O)c3ccc[nH]c3=O)C2)cc1 |  |
| 19 µM | 65 nM |  | N#Cc1ccc(Cn2cncc2CN[C@H]2CCN(C(=O)c3ccccc3Cl)C2)cc1 |  |
| 20 µM | 67 nM |  | N#Cc1ccc(Cn2cncc2CN(Cc2ccccc2)[C@H]2CCN(Cc3ccccc3)C2=O)cc1 |  |
| 36 µM | 370 nM |  | N#Cc1ccc(Cn2cncc2CN[C@H]2CCN(c3ccccn3)C2=O)cc1 |  |
| 2.8 µM | 240 nM |  | N#Cc1ccc(Cn2cncc2CCN[C@H]2CCN(CCc3ccccc3)C2=O)cc1 |  |
| 40 µM |  |  | N#Cc1ccc(Cn2cncc2CN[C@H]2CCN(Cc3ccccc3)C2=O)cc1 | 7.2 µM |
| > 50 µM | 100 nM | 610 nM | Cc1ncccc1C(=O)N1CC[C@H](NCc2cncn2Cc2ccc(C#N)cc2)C1 | > 10 µM |
| 28 µM |  |  | CSc1ncccc1C(=O)N1CC[C@H](NCc2cncn2Cc2ccc(C#N)cc2)C1 |  |
| 0.88 µM | 11 nM | 330 nM | N#Cc1ccc(Cn2cncc2CN[C@H]2CCN(C(=O)c3cccc4ccccc34)C2)cc1 |  |
| 15 µM | 25 nM | 53 nM | N#Cc1ccc(Cn2cncc2CN[C@H]2CCN(Cc3ccc(Cl)cc3)C2=O)cc1 |  |
| 24 µM | 110 nM |  | N#Cc1ccc(Cn2cncc2CN[C@H]2CCN(C(=O)c3ccccc3)C2)cc1 |  |
|  | 59 nM | 36 nM | CCCN(Cc1cncn1Cc1ccc(C#N)cc1)[C@H]1CCN(Cc2ccccc2)C1=O |  |
| 14 µM | 280 nM | 150 nM | N#Cc1ccc(Cn2cncc2CCN[C@H]2CCN(c3ccccc3)C2=O)cc1 |  |
| 48 µM | 230 nM |  | N#Cc1ccc(Cn2cncc2CN[C@H]2CCN(CCc3ccccc3)C2=O)cc1 |  |
| > 50 µM | 2900 nM |  | N#Cc1ccc(Cn2cncc2CN[C@H]2CCN(C(=O)c3cccnc3S)C2)cc1 | 11 µM |
| ~5.1 µM | 4.8 nM | 6.2 nM | CCSc1ncccc1C(=O)N1CC[C@H](NCc2cncn2Cc2ccc(C#N)cc2)C1 | 14 µM |
| 3.6 µM |  |  | CC(C)(C)OC(=O)NCCCN(Cc1cncn1Cc1ccc(C#N)cc1)[C@H]1CCN(Cc2ccccc2)C1=O |  |
| > 50 µM | 980 nM |  | N#Cc1ccc(Cn2cncc2CN[C@H]2CCN(C(=O)c3cccnc3N)C2)cc1 | > 50 µM |
| > 20 µM | 43 nM | 200 nM | N#Cc1ccc(Cn2cncc2CN[C@H]2CCN(c3ccncc3)C2=O)cc1 |  |
| 42 µM | 1.5 nM | 14 nM | N#Cc1ccc(Cn2cncc2CN[C@H]2CCN(c3ccccc3Cl)C2=O)cc1 |  |
| > 50 µM | 2000 nM |  | N#Cc1ccc(Cn2cncc2CN[C@H]2CCN(C(=O)c3cccnc3)C2)cc1 |  |

More lines, now with the values behind:

| SMILES | IC50 [1] | IC50 [2] | IC50 [3] | IC50 [4] |
| --- | --- | --- | --- | --- |
| N#Cc1ccc(Cn2cncc2CN[C@@H]2CCN(c3ccccc3)C2=O)cc1 | 41 µM | 200 nM |  |  |
| N#Cc1ccc(Cn2cncc2CN[C@@H]2CCN(Cc3ccccc3)C2=O)cc1 | 46 µM |  |  |  |
| N#Cc1ccc(Cn2cncc2CN[C@H]2CCN(c3ccc(Cl)cc3)C2=O)cc1 | 11 µM | 21 nM | 30 nM |  |
| N#Cc1ccc(Cn2cncc2CN(CCN2CCNCC2)[C@H]2CCN(Cc3cccc(Cl)c3)C2=O)cc1 | > 50 µM |  |  |  |
| N#Cc1ccc(Cn2cncc2CCN[C@@H]2CCN(c3ccccc3)C2=O)cc1 | 16 µM | 120 nM |  |  |
| N#Cc1ccc(Cn2cncc2CN[C@H]2CCN(Cc3cccc(Cl)c3)C2=O)cc1 | 3.4 µM |  |  |  |
| N#Cc1ccc(Cn2cncc2CN(CCCc2ccccc2)[C@H]2CCN(Cc3cccc(Cl)c3)C2=O)cc1 | 6.5 µM |  |  |  |
| N#Cc1ccc(Cn2cncc2CN[C@H]2CCN(C(=O)c3cccc(Cl)c3)C2)cc1 | 11 µM | 27 nM | 67 nM | 5.8 µM |
| N#Cc1ccc(Cn2cncc2CCN[C@@H]2CCN(CCc3ccccc3)C2=O)cc1 | 1.5 µM | 380 nM |  |  |
| N#Cc1ccc(Cn2cncc2CN[C@H]2CCN(Cc3ccccc3Cl)C2=O)cc1 | 11 µM | 5.2 nM | 2.7 nM |  |
| N#Cc1ccc(Cn2cncc2CN(CCc2ccccc2)[C@H]2CCN(Cc3ccccc3)C2=O)cc1 | 15 µM | 51 nM | 460 nM |  |
| N#Cc1ccc(Cn2cncc2CN(CCCN)[C@H]2CCN(Cc3ccccc3)C2=O)cc1 | > 50 µM |  |  |  |
| N#Cc1ccc(Cn2cncc2CN(Cc2cccnc2)[C@H]2CCN(Cc3ccccc3)C2=O)cc1 | > 50 µM |  |  |  |
| N#Cc1ccc(Cn2cncc2CN(CCCc2ccccc2)[C@H]2CCN(Cc3ccccc3)C2=O)cc1 | 12 µM |  |  |  |
| N#Cc1ccc(Cn2cncc2CN[C@H]2CCN(c3ccccc3)C2=O)cc1 | 46 µM | 74 nM | 27 nM |  |
| N#Cc1ccc(Cn2cncc2CCN[C@@H]2CCN(Cc3ccccc3)C2=O)cc1 | 11 µM | 250 nM |  |  |
| N#Cc1ccc(Cn2cncc2CN(CCCN)[C@H]2CCN(Cc3cccc(Cl)c3)C2=O)cc1 | > 50 µM | 7.5 nM | 150 nM | 0.48 µM |
| N#Cc1ccc(Cn2cncc2CCN[C@H]2CCN(Cc3ccccc3)C2=O)cc1 | 7.4 µM | 270 nM |  |  |
| N#Cc1ccc(Cn2cncc2CN(CCCCc2ccccc2)[C@H]2CCN(Cc3ccccc3)C2=O)cc1 | 4.6 µM | 42 nM | 310 nM |  |
| N#Cc1ccc(Cn2cncc2CN[C@H]2CCN(C(=O)c3cncc(Br)c3)C2)cc1 | 41 µM | 43 nM | 49 nM | 6 µM |
| N#Cc1ccc(Cn2cncc2CN[C@H]2CCN(c3cccc(Cl)c3)C2=O)cc1 | 6.5 µM | 8.4 nM | 30 nM |  |
| N#Cc1ccc(Cn2cncc2CN[C@H]2CCN(c3cccnc3)C2=O)cc1 | > 20 µM | 85 nM | 240 nM |  |
